The source made the active and inactive calls. No cut-off for these calls is given here.

The IC50 is the point on the concentration scale where inhibition reaches its midpoint. Low readings indicate higher potency, high ones lower potency.

Test [1] is filed under the species Sus scrofa. Description: Inhibition of Na/K-ATPase in porcine cerebral cortex relative to ouabain. The test is classed as tissue-based. Summed up: (§1)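 Coupled pyruvate kinase/lactate dehydrogenase assay using lyophilized porcine cerebral cortex Na/K-ATPase. The enzyme was preincubated at 37 °C for at least 30 min (or overnight at room temperature first, in some cases) with 10–14 inhibitor concentrations. Reactions were started with 5 mM ATP. NADH oxidation was followed at 340 nm for 5 min. IC50 came from the inhibition curves; relative potency is the IC50 divided by ouabain's IC50.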

The nature of test [2]: (§2) Inhibition of Na/K-ATPase in porcine cerebral cortex. It is filed as tissue-based, Sus scrofa. The procedure, abridged:
as §1

The species entered for test [3] is Sus scrofa. The description is as §2. The test is classed as tissue-based. The procedure, abridged:
as §1

As to `C[C@H]1O[C@@H](O[C@H]2CC[C@]3(C=O)[C@H]4CC[C@]5(C)[C@@H](C6=CC(=O)OC6)CC[C@]5(O)[C@@H]4CC[C@]3(O)C2)C[C@H]2OC(C)(C)O[C@@H]12`, in the test filed under Sus scrofa [1], the Activity came out at 0.031. Further, the IC50 in test [2] came to 0.0146 µM. Take `CC(=O)OCC(=O)[C@@]1(OC(C)=O)CC[C@H]2[C@@H]3CC[C@H]4C[C@H](OC(C)=O)CC[C@]4(C)[C@H]3CC[C@@]21C`: the outcome in the test filed under Sus scrofa [3] was inactive. Take `C[C@]12CC[C@H]3[C@@H](CC[C@]4(O)C[C@@H](OC(=O)c5cccnc5)CC[C@]34C=O)[C@@]1(O)CC[C@@H]2C1=CC(=O)OC1`: the Activity in the test filed under Sus scrofa [1] turned out to be 0.944. Besides, it took 0.443 µM to reach half-maximal inhibition in test [2] (IC50). For `C[C@H]1O[C@@H](O[C@H]2CC[C@]3(C=O)[C@H]4CC[C@]5(C)[C@@H](C6=CC(=O)OC6)CC[C@]5(O)[C@@H]4CC[C@]3(O)C2)C[C@H](O)[C@@H]1O[C@@H]1OC[C@@H](O)[C@H](O)[C@H]1O` the same measures were 0.341 and 0.16 µM.

Turning to `C[C@H]1O[C@@H](O[C@H]2CC[C@]3(C=O)[C@H]4CC[C@]5(C)[C@@H](C6=COC(=O)C6)CC[C@]5(O)[C@@H]4CC[C@]3(O)C2)C[C@@H]2OC3(CCCCC3)O[C@@H]21`, the Activity in the test listed under Sus scrofa [1] turned out to be 0.872. In test [2], this compound came in with an IC50 of 0.409 µM.

As for `C[C@]12CC[C@@H](O)C[C@@H]1[C@@H](O)C[C@H]1[C@H]2CC[C@]2(C)[C@@H]([C@@]3(C)CO3)CC[C@]12C`, the result in the test filed under Sus scrofa [3] was inactive. On to `C[C@H]1CCC([C@@H](C)[C@H]2CC[C@@H]3[C@@H]2CC[C@H]2[C@H]3CC(=O)[C@H]3C[C@@H](O)CC[C@@]32C)=NC1`, for which the Activity in the test listed under Sus scrofa [1] was determined as 305. In test [2], the IC50 turned out to be 143 µM. Consider `C[C@@H]1C[C@@H]2O[C@]3(C[C@@]4(C)[C@@H]5[C@@H](O)C[C@H]6C(C)(C)[C@@H](O[C@H]7OC[C@H](O)[C@@H](O)[C@@H]7O)CC[C@@]67C[C@@]57CC[C@]4(C)[C@@H]13)O[C@@H]2C(C)(C)O`, for which the result in the test listed under Sus scrofa [3] was inactive.

Regarding `C[C@]12CC[C@H]3[C@@H](CC[C@]4(O)C[C@@H](O)CC[C@]34/C=N/Nc3ccccc3)[C@@]1(O)CC[C@@H]2C1=CC(=O)OC1`, in the test listed under Sus scrofa [1], the Activity amounted to 7.89. In test [2], this compound registered an IC50 of 4.23 µM. As to `CC1OC(O[C@H]2CC[C@]3(/C=N/CCc4ccc(O)cc4)[C@H]4CC[C@]5(C)[C@@H](C6=CC(=O)OC6)CC[C@]5(O)[C@@H]4CC[C@]3(O)C2)CC(O)C1O` (some centres not stated), in the test filed under Sus scrofa [1], the Activity amounted to 4.92. This compound also gave an IC50 in test [2] of 2.64 µM.

As for `CC(C)(O)[C@H]1CC[C@@](C)([C@H]2[C@@H](O)C[C@@]3(C)[C@@H]4C[C@H](O)C5C(C)(C)[C@@H](O[C@@H]6O[C@H](CO)[C@@H](O)[C@H](O)[C@H]6O)CC[C@@]56C[C@@]46CC[C@]23C)O1` (some centres not stated), the outcome in the test listed under Sus scrofa [3] was inactive.

For `CO[C@H]1[C@H](O)[C@H](O[C@H]2CC[C@@]3(C=O)[C@@H](CC[C@@H]4[C@H]3CC[C@]3(C)[C@@H](c5ccc(=O)oc5)CC[C@]43O)C2)O[C@@H](C)[C@@H]1O`, the Activity in the test filed under Sus scrofa [1] was 0.118. In test [2], this compound displayed an IC50 of 0.0556 µM. Taken in the same sequence, the figures for `C[C@]12CC[C@H]3[C@@H](CC[C@]4(O)C[C@@H](O)CC[C@]34/C=N/C34CC5CC(CC(C5)C3)C4)[C@@]1(O)CC[C@@H]2C1=CC(=O)OC1` were 0.668 and 0.313 µM.

Values taken from ChEMBL document CHEMBL1149660, “Identification and characterization of novel sodium/potassium-ATPase inhibitors by virtual screening of a compound database” (Bioorg Med Chem, 2007).
